These results are taken from the EternaBench riboswitch data.

The data set deals with MS2 coat protein. Kind of data set: apparent Kd, MS2 coat protein; higher = weaker binding; RNA-MaP array; FMN 200 µM where present. The method in brief:
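The titrant was SNAP-549-labelled MS2 coat protein, run from 0.7 or 1.5 nM in doubling steps to 3 µM. It was applied to designs transcribed by stalled E. coli RNA polymerase on Illumina sequencing-chip clusters, without ligand first and then with constant ligand, in 100 mM Tris-HCl pH 7.5, 80 mM KCl, 4 mM MgCl2, BSA, DTT, yeast tRNA and Tween-20. The apparent Kd is the median of filtered per-cluster binding-curve fits, with green signal normalised to red-channel RNA signal and control-cluster median Fmax.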

Where [1] appears, read: designed as: OFF switch for flavin mononucleotide, no ligand.
Setting [2] is: ligand present: flavin mononucleotide, designed as: OFF switch for flavin mononucleotide.
Where [3] appears, read: designed as: ON switch for flavin mononucleotide, no ligand.
Setting [4] is: ligand present: flavin mononucleotide, designed as: ON switch for flavin mononucleotide.

With “CAAAACGUCGAGAAGGGCUCAGCGCAAGUGCCAGCAGGAUAUCGACAUGAGGAUCACCCAUGUCGUAUUUCAGGGUAGAUUUCA”, the “apparent Kd” value by setting is: under setting [1], 8.66 nM; under setting [2], 34.9 nM.
For “UCAUUUCAGAAAGGAUAUUAAUUCAUGACGAUACAUGAGGAUCACCCAUGUUAAGAAGGUUCUAAUACAAAUAAUGCAUUGUUC”, the “apparent Kd” value runs as follows: under setting [1], 13.2 nM; under setting [2], 10.5 nM.
Taken in the same sequence, the figures for “ACUAUACGAGGAUAUACUGACGGGCCUCGGGCGUCCCUGAGACAUGAGGAUCACCCAUGUAGAAGGCGUAUACU” were 38.4 nM and 216 nM.
For “UUACUAUUGGAGAAGGGUCGAUAAUAUAUAAUGGCAGGAUAUCCAACAUGAGGAUCACCCAUGUUUCACCCAUAUGAGGAUCAC”, in that order: 54.2 nM and 24.1 nM.
Taken in the same sequence, the figures for “AAUUUACAGCUAGGAUAUACAUGAGGAUCACCCAUGUAAUCAUAGGAUGUUAUCAUUGUAUGAGUGUAGAAGGAGCAAAUAAGA” were 6.73 nM and 6.74 nM.
Regarding “GACUUGGCUACAUGAGGAUCACCCAUGUUUGACUGGAUCGAUUAGGAUAUAGUGAUUUGCAACAAUUAGAAGGGAUGUUUACGG”, the “apparent Kd” value is, setting by setting: under setting [3], 23 nM; under setting [4], 28.8 nM.
For the sequence “GGAAAUCAUGUAGGAUAUGCAUGGCGAAGCUACGCAGAAGGACAUGAGGAUCACCCAUGUUAUAGCGUCCGAGAAAGGAUGCGA”, the “apparent Kd” value under setting [1] stood at 55.6 nM and the “apparent Kd” value under setting [2] turned out to be 114 nM.
As for “AAAAAAAAUGUGUAGGAUAUCAGUAAAAAUACAUGAGGAUCACCCAUGUUCAAAAAAAAAAAAACUGAGAAGGACACGGGAAGUCC”, the “apparent Kd” value worked out at 48.5 nM under setting [3] and 30.3 nM under setting [4].
For the sequence “AAGAAGUGAGGAUAUGUCUGUGCGAAAAAAAAAAAGUGCAGACAGAAGGCACAUGAGGAUCACCCAUGUCAAAA”, the “apparent Kd” value is, setting by setting: under setting [1], 25.6 nM; under setting [2], 37.1 nM.
Taken in the same sequence, the figures for “AAGUUAUUAGGAUAUACUUGUGCGAUUUAUACGUUGAUAUUACAUGAGGAUCACCCAUGUAGAAGGAAUAAAAA” were 20.8 nM and 17.4 nM.
As to “GCCAGGCGAGGAUAUGCGAGGUAGCCUUUGUCCGGAUACUGACAUGAGGAUCACCCAUGUAGAAGGUGCCUAGG”, the “apparent Kd” value under setting [1] was found to be 70.2 nM and the “apparent Kd” value under setting [2] was determined as 258 nM.
Taken in the same sequence, the figures for “CAGUAUUGAGGAUAUACAUGAGGAUCACCCAUGUGUUCCAGCUAGGAAACUAGCAAAAGUAGAAGGCAGUACUG” were 21.6 nM and 186 nM.
For “GCCAUCGCAUGAGGAUAUGGACAGCUUUGCUGUCCAGAAGGCAUGUCAAUAGACAUGAGGAUCACCCAUGUAGUUAAGAUGGCA”, the “apparent Kd” value runs as follows: under setting [3], 771 nM; under setting [4], 52.2 nM.
For the sequence “GUAGCAUACCGAGGAUAUUCAUACCGUAAACGGACAUGAGGAUCACCCAUGUGGCGAAAGCCUUGGGAGAAGGCGGAAUGCUAC”, the “apparent Kd” value came to 556 nM under setting [3] and 30.5 nM under setting [4].
For “AUUUAUGGCCAGAAGGACAUGAGGAUCACCCAUGUAGGAUAUGGACGAUUUUGCCCGGCGGUUCGUUUAGGAAGCACCGGUGGU”, in that order: 11.5 nM and 7.11 nM.
For “GCGUACAUAUCAGGAUAUCAUUGAAUGGAUUAACACAGUGAAUACAUGAGGAUCACCCAUGUGCUUGAGAAGGGAUUACAACGC”, the “apparent Kd” value reads like this: under setting [1], 10.9 nM; under setting [2], 9.4 nM.
Regarding “AGAGACCUCACAGGAUAUGCUGGACUUUGUCCAGCAGAAGGGUGAAAACAUGAGGAUCACCCAUGUAUGGUCUCCAAAUUUAAG”, the “apparent Kd” value was 182 nM under setting [3] and 13.5 nM under setting [4].
Take “UCUACGCGAAUCCAGAUGGAUAGCACAUGAGGAUCACCCAUGUAGGAUAUGCUACACAAAGUGUAGCAGAAGGACAAGCGUAGA”: the “apparent Kd” value was 28.3 nM under setting [1] and 32.3 nM under setting [2].
For the sequence “UUGGACGUCGUAGGAUAUGUGGGAUAUUCCUACAUGAGGAUCACCCAUGUUGACAUGGAAGAAGGACAGAAGGACGAUGUCCAU”, the “apparent Kd” value runs as follows: under setting [3], 31.1 nM; under setting [4], 5.52 nM.
Taken in the same sequence, the figures for “GUAUUGAGAUAAGGAUAUAAGUCUAUGACAUGAGGAUCACCCAUGUGUGUUUUAGAAGGUAUUUCGGUAAUAUUGUUACAGUAA” were 17.7 nM and 9.95 nM.
As to “AAGUAGAUCCGAGGAUAUACAAACCGGAAACGGUACAUGAGGAUCACCCAUGUAGAAGGCGGAUCUACAGGUACUAAAGUACCA”, the “apparent Kd” value worked out at 5.33 nM under setting [1] and 8.68 nM under setting [2].
For the sequence “GGGCUCAUCGAGAAGGCCUCAACAUGAGGAUCACCCAUGUUGUAAUAUGGGAGGAUAUCGAUGAUACAGCUACGUUUCGUACCC”, the “apparent Kd” value under setting [3] worked out at 18 nM and the “apparent Kd” value under setting [4] turned out to be 6.25 nM.
Take “GUAUUACAUGAGGAUCACCCAUGUGAGGAUAUCGAUGUAACUAGCAGCGUGCGGGACUCGAGAAGGCACUUGGA”: the “apparent Kd” value is 49.1 nM under setting [1] and 142 nM under setting [2].
On to “ACAGCCGUCUAGAAGGGCGUAACUAAUUCCUACGUAGGAUAUGGACGGACAUGAGGAUCACCCAUGUUUGCAUUCCUCGUGGUA”, for which the “apparent Kd” value under setting [1] amounted to 7.74 nM and the “apparent Kd” value under setting [2] amounted to 8.46 nM.
For “AGGUGACAUGAGGAUCACCCAUGUAAGGAUAUACGGUUAGUGGAGAGUUGGAAGAGAGGUAGAAGGUACGGAGC”, in that order: 288 nM and 137 nM.
Consider “UACGAAUACCCUCGUCGGCUGAAUCCAGAAGGACCACAUGAGGAUCACCCAUGUCGAAGAUAAAGGUAGGAUAUGGAGUGCCUA”, for which the “apparent Kd” value by setting is: under setting [3], 119 nM; under setting [4], 23.9 nM.
Turning to “AGGAUUGUGCUAGGAUAUCCAGGUUUGCAGCGAGGAGAAGGAGCACAUGAGGAUCACCCAUGUUCUCAAAGGCCACGGCAAUAU”, the “apparent Kd” value was found to be 6.98 nM under setting [1] and 13.4 nM under setting [2].
On to “UUGGACGUCGUAGGAUAUGUAGGAUAUUCCUACAUGAGGAUCACCCAUGUUGACAUGGAAGAAGGACAGAAGGACGUUGUCCAU”, for which the “apparent Kd” value came out at 404 nM under setting [3] and 5.74 nM under setting [4].
With “UUUUUAUUUGAAGGAUAUACUUAACAUGAGGAUCACCCAUGUGGUGUUGUGAGUGAGUGAGUUUAGUAGAAGGUCAAUUCUUUU”, the “apparent Kd” value by setting is: under setting [1], 401 nM; under setting [2], 696 nM.
Regarding “UUAAUUAAUUAAUUAUACAUGAGGAUCACCCAUGUAAGUGAUCAGGAUAUCAGCUCGAAUAGAGCUGAGAAGGGAUACAUGAAU”, the “apparent Kd” value reads like this: under setting [3], 144 nM; under setting [4], 118 nM.
As for “AAAUAAGUUGCAGGAUAUUAUUUAUAAUAUAUAUAAGAAGGGCAACAAACCUCACAUGAGGAUCACCCAUGUACCCAUGCAUCU”, the “apparent Kd” value under setting [1] was found to be 109 nM and the “apparent Kd” value under setting [2] came to 44.8 nM.
For “UCGUUGUCAGGAUAUCGUUAAUUUAAUUGUUUGUAUUAGUUCGAGAAGGGACAUGAGGAUCACCCAUGUUUGUU”, in that order: 57.2 nM and 154 nM.
For the sequence “AAUUGGAUCCAGAAGGCAUGGACGACCCGUCACAUUAACAUGAGGAUCACCCAUGUCAAAAGACAUGAGGAUAUGGAUCCUAAA”, the “apparent Kd” value was 752 nM under setting [3] and 31.8 nM under setting [4].
Taken in the same sequence, the figures for “UAACGCGCAUGCAAGGAUAUGUGCAGAGCUACAUGAGGAUCACCCAUGUGGUUAUGCUAUUGAAAACAGAAGGUGCCCUCGCUCA” were 25.8 nM and 24.3 nM.
For the sequence “UUUUACCUAGGAUAUACAUUUUUUUUAUUAUUUUCAUUAUAACAUGAGGAUCACCCAUGUAGAAGGAGGAUUUU”, the “apparent Kd” value is, setting by setting: under setting [1], 28.4 nM; under setting [2], 33.6 nM.
For the sequence “CCUCUACAUGAGGAUCACCCAUGUGAGGAUAUCAAAGCCAGAGCGGAUCUCUGGUCCAUGAGAAGGUGCAUGGU”, the “apparent Kd” value was 20.4 nM under setting [1] and 89.6 nM under setting [2].
As for “UGCAUGUUAGGAUAUGUUGUUGCGGGCGUACGCUCUCGACCACAGAAGGAACAUGAGGAUCACCCAUGUACCUC”, the “apparent Kd” value under setting [1] was found to be 20.3 nM and the “apparent Kd” value under setting [2] is 88.8 nM.
For “AGUAUGCACGCAGGAUAUACAUGAGGAUCACCCAUGUGGAACAGUGUAGUACUAGUUGAUCCUCAGUAGAAGGGCGGUCAAAUA”, in that order: 47.8 nM and 42.7 nM.
Turning to “CACGUCCACACAGGAUAUGCUGGACUUUGUCCAGCAGAAGGGUGACAUGAGGAUCACCCAUGUAAAAGGACGUGUAUAUUUAAU”, the “apparent Kd” value under setting [3] is 819 nM and the “apparent Kd” value under setting [4] amounted to 62.1 nM.
As to “ACUAUACGAGGAUAUACUGUCGGGCCUCGGGCAUACAUACGACAUGAGGAUCACCCAUGUAGAAGGCGUUUACU”, the “apparent Kd” value reads like this: under setting [1], 34.3 nM; under setting [2], 61.6 nM.
On to “GGCUACGUUUCGUAGCAGCUAGGUGAGGAUAUUCAAUUUUUCACAUGAGGAUCACCCAUGUAUGUGAAGAAGGCGCCUAGAAAC”, for which the “apparent Kd” value reads like this: under setting [3], 11.2 nM; under setting [4], 5.14 nM.
As to “GCGUCAGAAUUAAUUGUGACAGACAGAAGGCAAUAGUAUGUGACCGACAUGAGGAUCACCCAUGUUGAGGAUAUGUAUUGACGC”, the “apparent Kd” value is 5.26 nM under setting [1] and 6.53 nM under setting [2].
As for “UUAUUAUGUGUAGGAUAUGCAUAUUCUUAUUAUGCAGAAGGACAUGAGGAUCACCCAUGUAUAUUAUUAUUAUAUAUUAUAUAU”, the “apparent Kd” value runs as follows: under setting [1], 14.6 nM; under setting [2], 13.1 nM.
For “AACUGACAUGAGGAUCACCCAUGUCAGGAUAUGACUUGAUAGAAAAAAAAAUAUCAUGUCAGAAGGGACAUGAA”, in that order: 16.4 nM and 13.5 nM.
On to “UAAACAUGAGGAUCACCCAUGUUAUGAUCGGUUGAUGAAAGUGAGGAUAUACUUAAUUUUAUGGAGUAGAAGGCACUGGGUUCU”, for which the “apparent Kd” value was determined as 23.1 nM under setting [3] and 28.6 nM under setting [4].
“UAUAUGUCAGGAUAUCGAUUGGUACGGAAUUCGGUACUGGUUGAGAAGGGACAUGAGGAUCACCCAUGUUUUUC”: the “apparent Kd” value under setting [1] was 38.5 nM and the “apparent Kd” value under setting [2] came to 228 nM.
For “ACAUGAGGAUCACCCAUGUAUUACAUGGUUUAGUUUAUUAACAGAAGGCGAAAUUACCACUUUUUCGAGGAUAUGUAUUCUAUA”, in that order: 71 nM and 64.2 nM.
Consider “CUCGGACAUGAGGAUCACCCAUGUGAGGAUAUGGUGCUAUCGUCAUUAGACGAUUGCGUUAGAAGGCACAUUUU”, for which the “apparent Kd” value came to 31.4 nM under setting [1] and 80.1 nM under setting [2].
